Test results as given in ChEMBL document CHEMBL3585335, “Isolation and Synthetic Diversification of Jadomycin 4-Amino-l-phenylalanine” (J Nat Prod, 2015).
The source made the active and inactive calls.

Columns and labels:
[1] = system: UACC-257; assay: Cytotoxicity against human UACC257 cells assessed as cell growth at 1 x 10^-5 M; format: functional, cell-based
How it was run: (§1)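 Tested by the NCI Developmental Therapeutics Program in its one-dose screen across the 60 human tumour cell line panel.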

[2] = system: K562; assay: Cytotoxicity against human K562 cells assessed as cell growth at 1 x 10^-5 M; format: functional, cell-based
How it was run: (§2)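 Run by the NCI Developmental Therapeutics Program (DTP) as its one-dose screen across the 60 human tumour cell line panel.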

[3] = system: SN12C; assay: Cytotoxicity against human SN12C cells assessed as cell growth at 1 x 10^-5 M; format: functional, cell-based; how it was run: as §2
[4] = system: SF-295; assay: Cytotoxicity against human SF295 cells assessed as cell growth at 1 x 10^-5 M; format: functional, cell-based; how it was run: as §2
[5] = system: IGROV-1; assay: Cytotoxicity against human IGROV1 cells assessed as cell growth at 1 x 10^-5 M; format: functional, cell-based; how it was run: as §2
[6] = system: HOP-62; assay: Cytotoxicity against human HOP62 cells assessed as cell growth at 1 x 10^-5 M; format: functional, cell-based; how it was run: as §2
[7] = system: CAKI-1; assay: Cytotoxicity against human Caki1 cells assessed as cell growth at 1 x 10^-5 M; format: functional, cell-based; how it was run: as §2
[8] = system: HOP-92; assay: Cytotoxicity against human HOP92 cells assessed as cell growth at 1 x 10^-5 M; format: functional, cell-based; how it was run: as §2
[9] = system: U-251; assay: Cytotoxicity against human U251 cells assessed as cell growth at 1 x 10^-5 M; format: functional, cell-based; how it was run: as §1
[10] = system: UO-31; assay: Cytotoxicity against human UO31 cells assessed as cell growth at 1 x 10^-5 M; format: functional, cell-based; how it was run: as §1
[11] = system: MCF7; assay: Cytotoxicity against human MCF7 cells assessed as cell growth at 1 x 10^-5 M; format: functional, cell-based; how it was run: as §2
[12] = system: MOLT-4; assay: Cytotoxicity against human MOLT4 cells assessed as cell growth at 1 x 10^-5 M; format: functional, cell-based; how it was run: as §2
[13] = system: SW-620; assay: Cytotoxicity against human SW620 cells assessed as cell growth at 1 x 10^-5 M; format: functional, cell-based; how it was run: as §1
[14] = system: SR; assay: Cytotoxicity against human SR cells assessed as cell growth at 1 x 10^-5 M; format: functional, cell-based; how it was run: as §2
[15] = system: M14; assay: Cytotoxicity against human M14 cells assessed as cell growth at 1 x 10^-5 M; format: functional, cell-based; how it was run: as §2
[16] = system: NCI-H460; assay: Cytotoxicity against human NCI-H460 cells assessed as cell growth at 1 x 10^-5 M; format: functional, cell-based; how it was run: as §2
[17] = system: HT-29; assay: Cytotoxicity against human HT-29 cells assessed as cell growth at 1 x 10^-5 M; format: functional, cell-based; how it was run: as §2
[18] = system: A549; assay: Cytotoxicity against human A549 cells assessed as cell growth at 1 x 10^-5 M; format: functional, cell-based; how it was run: as §2
[19] = system: T47D; assay: Cytotoxicity against human T47D cells assessed as cell growth at 1 x 10^-5 M; format: functional, cell-based; how it was run: as §1
[20] = system: OVCAR-4; assay: Cytotoxicity against human OVCAR4 cells assessed as cell growth at 1 x 10^-5 M; format: functional, cell-based; how it was run: as §2
[21] = system: OVCAR-5; assay: Cytotoxicity against human OVCAR5 cells assessed as cell growth at 1 x 10^-5 M; format: functional, cell-based; how it was run: as §2
[22] = system: MDA-MB-468; assay: Cytotoxicity against human MDA-MB-468 cells assessed as cell growth at 1 x 10^-5 M; format: functional, cell-based; how it was run: as §2
[23] = system: HCC 2998; assay: Cytotoxicity against human HCC2998 cells assessed as cell growth at 1 x 10^-5 M; format: functional, cell-based; how it was run: as §2
[24] = system: OVCAR-3; assay: Cytotoxicity against human OVCAR3 cells assessed as cell growth at 1 x 10^-5 M; format: functional, cell-based; how it was run: as §2
[25] = system: SF-268; assay: Cytotoxicity against human SF268 cells assessed as cell growth at 1 x 10^-5 M; format: functional, cell-based; how it was run: as §2
[26] = system: TK-10; assay: Cytotoxicity against human TK10 cells assessed as cell growth at 1 x 10^-5 M; format: functional, cell-based; how it was run: as §1
[27] = system: OVCAR-8; assay: Cytotoxicity against human OVCAR8 cells assessed as cell growth at 1 x 10^-5 M; format: functional, cell-based; how it was run: as §2
[28] = system: Hs-578T; assay: Cytotoxicity against human Hs578T cells assessed as cell growth at 1 x 10^-5 M; format: functional, cell-based; how it was run: as §2
[29] = system: SNB-75; assay: Cytotoxicity against human SNB75 cells assessed as cell growth at 1 x 10^-5 M; format: functional, cell-based; how it was run: as §2
[30] = system: NCI-H23; assay: Cytotoxicity against human NCI-H23 cells assessed as cell growth at 1 x 10^-5 M; format: functional, cell-based; how it was run: as §2
[31] = system: UACC-62; assay: Cytotoxicity against human UACC62 cells assessed as cell growth at 1 x 10^-5 M; format: functional, cell-based; how it was run: as §1
[32] = system: MDA-MB-435; assay: Cytotoxicity against human MDA-MB-435 cells assessed as cell growth at 1 x 10^-5 M; format: functional, cell-based; how it was run: as §2
[33] = system: Escherichia coli; assay: Effect on photodynamic inactivation in Escherichia coli pUC19 DNA assessed as photo-mediated DNA cleavage at 10 to 100 uM by ethidium bromide gel-electrophoresis analysis
[34] = system: SK-OV-3; assay: Cytotoxicity against human SKOV3 cells assessed as cell growth at 1 x 10^-5 M; format: functional, cell-based; how it was run: as §2
[35] = system: ACHN; assay: Cytotoxicity against human ACHN cells assessed as cell growth at 1 x 10^-5 M; format: functional, cell-based; how it was run: as §2
[36] = system: NCI-H522; assay: Cytotoxicity against human NCI-H522 cells assessed as cell growth at 1 x 10^-5 M; format: functional, cell-based; how it was run: as §2
[37] = system: 786-0; assay: Cytotoxicity against human 786-0 cells assessed as cell growth at 1 x 10^-5 M; format: functional, cell-based; how it was run: as §2
[38] = system: SK-MEL-28; assay: Cytotoxicity against human SK-MEL-28 cells assessed as cell growth at 1 x 10^-5 M; format: functional, cell-based; how it was run: as §2
[39] = system: NCI-H322M; assay: Cytotoxicity against human NCI-H322M cells assessed as cell growth at 1 x 10^-5 M; format: functional, cell-based; how it was run: as §2
[40] = system: HL-60(TB); assay: Cytotoxicity against human HL-60(TB) cells assessed as cell growth at 1 x 10^-5 M; format: functional, cell-based
How it was run: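 Run by the NCI Developmental Therapeutics Program (DTP) within its 60 human tumour cell line one-dose screen.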

[41] = system: MDA-MB-231; assay: Cytotoxicity against human MDA-MB-231 cells assessed as cell growth at 1 x 10^-5 M; format: functional, cell-based; how it was run: as §2
[42] = system: DU-145; assay: Cytotoxicity against human DU145 cells assessed as cell growth at 1 x 10^-5 M; format: functional, cell-based; how it was run: as §2
[43] = system: LOX IMVI; assay: Cytotoxicity against human LOXIMVI cells assessed as cell growth at 1 x 10^-5 M; format: functional, cell-based; how it was run: as §2
[44] = system: RXF 393; assay: Cytotoxicity against human RXF393 cells assessed as cell growth at 1 x 10^-5 M; format: functional, cell-based; how it was run: as §2
[45] = system: PC-3; assay: Cytotoxicity against human PC3 cells assessed as cell growth at 1 x 10^-5 M; format: functional, cell-based; how it was run: as §2
[46] = system: Escherichia coli; assay: Effect on Copper-mediated Escherichia coli pUC19 DNA cleavage at 100 uM by gel-electrophoresis analysis
[47] = system: Malme-3M; assay: Cytotoxicity against human MALME-3M cells assessed as cell growth at 1 x 10^-5 M; format: functional, cell-based; how it was run: as §2
[48] = system: KM12; assay: Cytotoxicity against human KM12 cells assessed as cell growth at 1 x 10^-5 M; format: functional, cell-based; how it was run: as §2
[49] = system: SF-539; assay: Cytotoxicity against human SF539 cells assessed as cell growth at 1 x 10^-5 M; format: functional, cell-based; how it was run: as §2
[50] = system: SNB-19; assay: Cytotoxicity against human SNB19 cells assessed as cell growth at 1 x 10^-5 M; format: functional, cell-based; how it was run: as §2
[51] = system: NCI-H226; assay: Cytotoxicity against human NCI-H226 cells assessed as cell growth at 1 x 10^-5 M; format: functional, cell-based; how it was run: as §2
[52] = system: BT-549; assay: Cytotoxicity against human BT549 cells assessed as cell growth at 1 x 10^-5 M; format: functional, cell-based; how it was run: as §2
[53] = system: HCT-15; assay: Cytotoxicity against human HCT15 cells assessed as cell growth at 1 x 10^-5 M; format: functional, cell-based; how it was run: as §2
[54] = system: Escherichia coli; assay: Effect on Copper-mediated Escherichia coli pBR322 DNA cleavage at 100 uM by gel-electrophoresis analysis
[55] = system: HCT-116; assay: Cytotoxicity against human HCT116 cells assessed as cell growth at 1 x 10^-5 M; format: functional, cell-based; how it was run: as §2
[56] = system: SK-MEL-5; assay: Cytotoxicity against human SK-MEL-5 cells assessed as cell growth at 1 x 10^-5 M; format: functional, cell-based; how it was run: as §2
[57] = system: A498; assay: Cytotoxicity against human A498 cells assessed as cell growth at 1 x 10^-5 M; format: functional, cell-based; how it was run: as §2
[58] = system: COLO 205; assay: Cytotoxicity against human COLO205 cells assessed as cell growth at 1 x 10^-5 M; format: functional, cell-based; how it was run: as §2
[59] = system: SK-MEL-2; assay: Cytotoxicity against human SK-MEL-2 cells assessed as cell growth at 1 x 10^-5 M; format: functional, cell-based; how it was run: as §2
[60] = system: NCI/ADR-RES; assay: Cytotoxicity against human NCI-ADR-RES cells assessed as cell growth at 1 x 10^-5 M; format: functional, cell-based; how it was run: as §2
[61] = system: CCRF-CEM; assay: Cytotoxicity against human CCRF-CEM cells assessed as cell growth at 1 x 10^-5 M; format: functional, cell-based; how it was run: as §2

CCCCCCCCC(=O)Nc1ccc(C[C@H]2C(=O)OC3c4cc(C)cc(O)c4C4=C(C(=O)c5c(O[C@H]6C[C@@H](O)[C@@H](O)[C@H](C)O6)cccc5C4=O)N32)cc1 (stereo partly specified)
inactive: growth inhibition (GI) [1] | growth inhibition (GI) [2] | growth inhibition (GI) [3] | growth inhibition (GI) [4] | growth inhibition (GI) [5] | growth inhibition (GI) [6] | growth inhibition (GI) [7] | growth inhibition (GI) [8] | growth inhibition (GI) [9] | growth inhibition (GI) [10] | growth inhibition (GI) [11] | growth inhibition (GI) [12] | growth inhibition (GI) [13] | growth inhibition (GI) [14] | growth inhibition (GI) [15] | growth inhibition (GI) [16] | growth inhibition (GI) [17] | growth inhibition (GI) [18] | growth inhibition (GI) [19] | growth inhibition (GI) [20] | growth inhibition (GI) [21] | growth inhibition (GI) [22] | growth inhibition (GI) [23] | growth inhibition (GI) [24] | growth inhibition (GI) [25] | growth inhibition (GI) [26] | growth inhibition (GI) [27] | growth inhibition (GI) [28] | growth inhibition (GI) [29] | growth inhibition (GI) [30] | growth inhibition (GI) [31] | growth inhibition (GI) [32] | Activity [33] | growth inhibition (GI) [34] | growth inhibition (GI) [35] | growth inhibition (GI) [36] | growth inhibition (GI) [37] | growth inhibition (GI) [38] | growth inhibition (GI) [39] | growth inhibition (GI) [40] | growth inhibition (GI) [41] | growth inhibition (GI) [42] | growth inhibition (GI) [43] | growth inhibition (GI) [44] | growth inhibition (GI) [45] | Activity [46] | growth inhibition (GI) [47] | growth inhibition (GI) [48] | growth inhibition (GI) [49] | growth inhibition (GI) [50] | growth inhibition (GI) [51] | growth inhibition (GI) [52] | growth inhibition (GI) [53] | Activity [54] | growth inhibition (GI) [55] | growth inhibition (GI) [56] | growth inhibition (GI) [57] | growth inhibition (GI) [58] | growth inhibition (GI) [59] | growth inhibition (GI) [60] | growth inhibition (GI) [61]
